According to ChEMBL document CHEMBL4304784, “Discovery of new potent dual sigma receptor/GluN2b ligands with antioxidant property as neuroprotective agents” (Eur J Med Chem, 2019):
In brackets after ≈: the same amount, converted by molar mass.

Experiments:
[1] = Cytotoxicity against human Hep3B cells assessed as decrease in cell viability incubated for 48 hrs by MTT assay; format: cell-based, Hep 3B2; details: read-out: LD50
Summary of the method: (§1)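 Cells kept in DMEM Glutamax with 10% FBS and antibiotic/antimycotic at 37 °C, 5% CO2. Seeded 24 h before dosing (SH-SY5Y at 2x10^3 cells/well). Compounds in DMSO serially diluted in medium, final DMSO 1.0%, exposure 48 h. MTT added for 4 h at 37 °C, read A595 minus A655. LD50 from linear regression of dose-log response curves; triplicates, three experiments, mean ± SEM.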

[2] = molecular target: T1, Sigma intracellular receptor 2 (Rattus norvegicus, UniProt Q5U3Y7); test: Displacement of [3H]-di-o-tolylguanidine from sigma2 receptor in rat liver membranes in the presence of sigma1 receptor ligand (+)-pentazocine incubated for 120 mins by scintillation counting method; format: cell membranes
T1 sequence (Q5U3Y7 whole entry): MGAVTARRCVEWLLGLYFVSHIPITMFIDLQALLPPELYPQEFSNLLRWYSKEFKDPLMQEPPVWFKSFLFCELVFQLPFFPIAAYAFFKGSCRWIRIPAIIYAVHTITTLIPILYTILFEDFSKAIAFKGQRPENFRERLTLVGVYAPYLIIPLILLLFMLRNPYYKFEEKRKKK
Summary of the method: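 Rat liver membranes (about 100 µg protein) with 3 nM [3H]di-o-tolylguanidine in 50 mM TRIS pH 8.0 containing 500 nM (+)-pentazocine, at rt. Non-specific binding defined with 10 µM unlabeled DTG. Concentrations 10^-5 to 10^-10 M, in duplicate. 120 min, filtration, scintillation counting. Three independent experiments, mean ± SEM.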

[3] = Cytotoxicity against human Hep3B cells assessed as cell viability at 25 uM incubated for 48 hrs by MTT assay relative to control; format: cell-based, Hep 3B2; details: read-out: Activity
Summary of the method: (§2)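 Cells kept in DMEM Glutamax with 10% FBS and antibiotic/antimycotic at 37 °C, 5% CO2. Plated at 2x10^3 cells/well 24 h before dosing. Compounds taken from DMSO and diluted in medium, final DMSO ≤1.0%. Exposure 48 h, then MTT added for 4 h at 37 °C. Read as A595 minus A655. Triplicates, at least three independent experiments, mean ± SEM.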

[4] = Cytotoxicity against human SH-SY5Y cells assessed as cell viability at 10 uM incubated for 48 hrs by MTT assay (reference value: 100 +/- 12.00%); format: cell-based; details: read-out: Activity; summary of the method: as §2
[5] = molecular target: Sigma non-opioid intracellular receptor 1 (Cavia porcellus, UniProt Q60492); test: Displacement of [3H]-(+)-pentazocine from sigma1 receptor in guinea pig brain cortex membranes incubated for 120 mins by solid scintillation counting method; format: cell membranes
Chain of Sigma non-opioid intracellular receptor 1 (Q60492 whole entry): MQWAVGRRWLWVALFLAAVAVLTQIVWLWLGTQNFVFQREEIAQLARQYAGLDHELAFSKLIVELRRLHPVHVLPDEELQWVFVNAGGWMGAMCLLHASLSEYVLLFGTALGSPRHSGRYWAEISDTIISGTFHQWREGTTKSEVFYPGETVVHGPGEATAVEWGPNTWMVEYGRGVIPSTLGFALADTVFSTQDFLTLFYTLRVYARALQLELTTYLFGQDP
Summary of the method: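 Guinea pig brain cortex membranes (about 100 µg protein) with 2 nM [3H]-(+)-pentazocine in 50 mM TRIS pH 7.4 at 37 °C. Non-specific binding defined with 10 µM unlabeled (+)-pentazocine. Six concentrations, 10^-5 to 10^-10 M, in duplicate. 120 min with shaking, filtration, solid scintillator counting.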

[6] = molecular target: T2, Glutamate NMDA receptor; GRIN1/GRIN2B (Homo sapiens, UniProt Q05586+Q13224); test: Potency index, ratio of ifenprodil Ki to test compound Ki for displacement of [3H]ifenprodil from GluN1a/GluN2B (unknown origin) expressed in mouse L(tk-) cell membranes
[7] = Selectivity ratio of Ki for sigma2 receptor in rat liver membranes to Ki for GluN1a/GluN2B (unknown origin) expressed in mouse L(tk-) cell membranes; format: cell-based
[8] = Antioxidant activity assessed as H2O2 radical scavenging activity; format: functional
Summary of the method: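 Compounds at 0.05, 0.1, 0.2 and 0.4 mg/mL in phosphate buffer pH 7.4. 0.353 mL of 4 mM H2O2 in phosphate buffer added to 2.0 mL of each solution, absorbance read at 239 nm. Percent inhibition calculated from absorbances relative to control. Triplicate, mean ± SEM.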

[9] = Cytotoxicity against human SH-SY5Y cells assessed as decrease in cell viability incubated for 48 hrs by MTT assay; format: cell-based; details: read-out: LD50; summary of the method: as §1
SH-SY5Y = test: Neuroprotective activity against H2O2-induced toxicity in human SH-SY5Y cells assessed as cell viability at 25 uM pretreated for 48 hrs followed by H2O2 challenge and measured after 4 hrs by MTT assay (reference value: 18 +/- 2.64%); format: functional; details: read-out: Activity
[10] = Cytotoxicity against human HeLa cells assessed as cell viability at 50 uM incubated for 48 hrs by MTT assay relative to control; format: cell-based; details: read-out: Activity; summary of the method: as §2
[11] = Cytotoxicity against human SH-SY5Y cells assessed as cell viability at 100 uM incubated for 48 hrs by MTT assay (reference value: 100 +/- 12.00%); format: cell-based; details: read-out: Activity; summary of the method: as §2
[12] = Cytotoxicity against human SH-SY5Y cells assessed as cell viability at 25 uM incubated for 48 hrs by MTT assay (reference value: 100 +/- 12.00%); format: cell-based; details: read-out: Activity; summary of the method: as §2
[13] = Cytotoxicity against human Hep3B cells assessed as cell viability at 50 uM incubated for 48 hrs by MTT assay relative to control; format: cell-based, Hep 3B2; details: read-out: Activity; summary of the method: as §2
[14] = Cytotoxicity against human HeLa cells assessed as cell viability at 25 uM incubated for 48 hrs by MTT assay relative to control; format: cell-based; details: read-out: Activity; summary of the method: as §2
[15] = molecular target: T2, Glutamate NMDA receptor; GRIN1/GRIN2B; test: Displacement of [3H]ifenprodil from GluN1a/GluN2B (unknown origin) expressed in mouse L(tk-) cell membranes after 120 mins by solid scintillation counting method
Summary of the method: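 Membranes (about 20 μg protein) from mouse L(tk-) cells stably carrying GluN1a/GluN2B, induced with 4 μM dexamethasone and 4 μM ketamine for 24 h. Incubated with 5 nM [3H]ifenprodil in 5 mM TRIS/1 mM EDTA pH 7.5 at 37 °C, 120 min. Non-specific binding defined with 10 μM ifenprodil.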

[16] = Selectivity ratio of Ki for sigma1 receptor in guinea pig brain membranes to Ki for sigma2 receptor in rat liver membranes; format: cell membranes
[17] = Cytotoxicity against human SH-SY5Y cells assessed as cell viability at 50 uM incubated for 48 hrs by MTT assay (reference value: 100 +/- 12.00%); format: cell-based; details: read-out: Activity; summary of the method: as §2
[18] = Cytotoxicity against human HeLa cells assessed as cell viability at 100 uM incubated for 48 hrs by MTT assay relative to control; format: cell-based; details: read-out: Activity; summary of the method: as §2
[19] = Cytotoxicity against human Hep3B cells assessed as cell viability at 10 uM incubated for 48 hrs by MTT assay relative to control; format: cell-based, Hep 3B2; details: read-out: Activity; summary of the method: as §2
[20] = Cytotoxicity against human HeLa cells assessed as decrease in cell viability incubated for 48 hrs by MTT assay; format: cell-based; details: read-out: LD50; summary of the method: as §1
[21] = Antioxidant activity assessed as ABTS radical scavenging activity incubated for 40 mins; format: functional
Summary of the method: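 Test compound at 0.05, 0.1, 0.2 and 0.4 mg/mL (200 µL) added to 1.8 mL ethanolic ABTS 7mM. Incubated 40 min at room temperature, absorbance read at 735 nm against ABTS solution. Percent inhibition computed from absorbances and used to derive IC50. Triplicate, mean ± SEM; ascorbic acid as reference.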

[22] = Cytotoxicity against human HeLa cells assessed as cell viability at 10 uM incubated for 48 hrs by MTT assay relative to control; format: cell-based; details: read-out: Activity; summary of the method: as §2
[23] = Cytotoxicity against human Hep3B cells assessed as cell viability at 100 uM incubated for 48 hrs by MTT assay relative to control; format: cell-based, Hep 3B2; details: read-out: Activity; summary of the method: as §2

## O=C1CCc2ccccc2N1CCCCN1CCN(C2CCCCC2)CC1
[1]
  CC50 at 48 h: 81 µM
[2]
  Ki: 0.0015 µM
[3]
  viability at 48 h, 25 µM: 70%
[4]
  viability at 48 h, 10 µM: 91%
[5]
  Ki: 0.021 µM
[6]
  Ratio Ki: 5
[7]
  Ratio Ki: 0.75
[8]
  IC50: 38.29 µg/mL (≈ 104 µM)
[9]
  CC50 at 48 h: 493 µM
SH-SY5Y
  viability at 25 µM: 105%
[10]
  viability at 48 h, 50 µM: 79%
[11]
  viability at 48 h, 100 µM: 99%
[12]
  viability at 48 h, 25 µM: 81 to 111%
[13]
  viability at 48 h, 50 µM: 48%
[14]
  viability at 48 h, 25 µM: 75%
[15]
  Ki: 0.002 µM
[16]
  Ratio Ki: 14
[17]
  viability at 48 h, 50 µM: 86%
[18]
  viability at 48 h, 100 µM: 94%
[19]
  viability at 48 h, 10 µM: 106%
[20]
  CC50 at 48 h: 265 µM
[21]
  IC50: 35.79 µg/mL (≈ 96.8 µM)
[22]
  viability at 48 h, 10 µM: 83%
[23]
  viability at 48 h, 100 µM: 52%

## Cc1ccc(CN(C)CCCCn2nc(-c3ccccc3)oc2=O)c(C)c1
[1]
  CC50 at 48 h: 70 µM
[2]
  Ki: 0.021 µM
[3]
  viability at 48 h, 25 µM: 83%
[4]
  viability at 48 h, 10 µM: 121%
[5]
  Ki: 0.02 µM
[7]
  Ratio Ki: 0.8
[8]
  IC50: 31.44 µg/mL (≈ 86 µM)
[9]
  CC50 at 48 h: 77 µM
SH-SY5Y
  viability at 25 µM: 100%
[10]
  viability at 48 h, 50 µM: 80%
[11]
  viability at 48 h, 100 µM: 28%
[12]
  viability at 48 h, 25 µM: 85 to 96%
[13]
  viability at 48 h, 50 µM: 70%
[14]
  viability at 48 h, 25 µM: 74%
[15]
  Ki: 0.026 µM
[16]
  Ratio Ki: 0.95
[17]
  viability at 48 h, 50 µM: 75%
[18]
  viability at 48 h, 100 µM: 22%
[19]
  viability at 48 h, 10 µM: 100%
[20]
  CC50 at 48 h: 69 µM
[21]
  IC50: 25.47 µg/mL (≈ 69.7 µM)
[22]
  viability at 48 h, 10 µM: 86%
[23]
  viability at 48 h, 100 µM: 25%

## O=C1CCc2ccccc2N1CCCCN1CCN(c2ccc(F)cc2)CC1
[1]
  CC50 at 48 h: 77 µM
[2]
  Ki: 0.021 µM
[3]
  viability at 48 h, 25 µM: 83%
[4]
  viability at 48 h, 10 µM: 127%
[5]
  Ki: 0.016 µM
[7]
  Ratio Ki: 2.6
[8]
  IC50: 24.04 µg/mL (≈ 63 µM)
[9]
  CC50 at 48 h: 63 µM
SH-SY5Y
  viability at 25 µM: 86%
[10]
  viability at 48 h, 50 µM: 70%
[11]
  viability at 48 h, 100 µM: 60%
[12]
  viability at 48 h, 25 µM: 84 to 121%
[13]
  viability at 48 h, 50 µM: 54%
[14]
  viability at 48 h, 25 µM: 78%
[15]
  Ki: 0.0081 µM
[16]
  Ratio Ki: 0.76
[17]
  viability at 48 h, 50 µM: 116%
[18]
  viability at 48 h, 100 µM: 70%
[19]
  viability at 48 h, 10 µM: 99%
[20]
  CC50 at 48 h: 128 µM
[21]
  IC50: 21.34 µg/mL (≈ 55.9 µM)
[22]
  viability at 48 h, 10 µM: 88%
[23]
  viability at 48 h, 100 µM: 41%
